Measured values: ChEMBL document CHEMBL4732029, “Synthesis and evaluation of bis(imino)anthracene derivatives as G-quadruplex ligands” (RSC Med Chem, 2021)

System: HeLa
Test: Cytotoxicity against human HeLa cells
Format: functional, cell-based
Method in brief: (§1)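 HeLa cells (ATCC CCL-2) were exposed to each compound at 100, 30, 10 and 1 µM for 24 h. Viability was read by PrestoBlue absorbance and normalized to a DMSO negative control; doxorubicin served as positive control. Data are mean and SEM. IC50 came from the percentage viability plotted against log concentration, with R squared reported.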

How did the IC50 turn out when CN1CCC[C@H]1CCNC(=O)c1cn2c3c(c(N4CCC(c5cnccn5)C4)c(F)cc3c1=O)Oc1cc3ccccc3cc1-2 (stereo partly specified) [QUARFLOXIN] was run?
Its IC50 is 4440 nM.

With COc1cccc2c1C(=O)c1c(O)c3c(c(O)c1C2=O)C[C@@](O)(C(=O)CO)C[C@@H]3O[C@H]1C[C@H](N2CCO[C@H](OC)C2)[C@H](O)[C@H](C)O1 [NEMORUBICIN] as the compound, how does the IC50 read?
Its IC50 is 80 nM.

With COc1cccc2c1C(=O)c1c(O)c3c(c(O)c1C2=O)C[C@@](O)(C(=O)CO)C[C@@H]3O[C@H]1C[C@H](N)[C@H](O)[C@H](C)O1 [DOXORUBICIN] as the compound, how does the IC50 read?
Its IC50 is 374 nM.

Cc1cc2c3c([n+](C)c4ccc(F)cc4c3c1)-c1cc(F)ccc1N2C was tested. Which IC50 did it give?
Its IC50 is 200 nM.

For Cc1cnc(CNC(=O)c2c(=O)c3ccc(N4CCCN(C)CC4)nc3n3c2sc2ccccc23)cn1 [CX-5461], which IC50 is on record?
Its IC50 is 6890 nM.

With CN(C)CCNC(=O)c1cccn2c(=O)c3cc4ccccc4cc3nc12 as the compound, how does the IC50 read?
Its IC50 is 460 nM.

System: HeLa
Test: Cytotoxicity against human HeLa cells assessed as reduction in cell viability incubated for 24 hrs by MTT assay
Format: functional, cell-based

Which IC50 does the source give for CN(C)c1ccc(Nc2c3ccc(NC(=O)CCN4CCCC4)cc3nc3cc(NC(=O)CCN4CCCC4)ccc23)cc1 here?
Its IC50 is 5.25 µM.

System: HeLa
Test: Cytotoxicity against human HeLa cells assessed as reduction in cell viability incubated for 24 hrs by presto blue assay
Format: functional, cell-based
Method in brief: as §1

Which IC50 does the source give for C(=N\CCc1c[nH]c2ccccc12)/c1c2ccccc2c(/C=N/CCc2c[nH]c3ccccc23)c2ccccc12 here?
Its IC50 is 30.6 µM.

How did the IC50 turn out when C(=N\CCN1CCCCC1)/c1c2ccccc2c(/C=N/CCN2CCCCC2)c2ccccc12 was run?
The IC50 was 23.8 µM.

Which IC50 does the source give for Cc1cnc(/N=C/c2c3ccccc3c(/C=N/c3ncc(C)s3)c3ccccc23)s1 here?
The IC50 was 20.5 µM.

With C(=N\Cc1ccc2c(c1)OCO2)/c1c2ccccc2c(/C=N/Cc2ccc3c(c2)OCO3)c2ccccc12 as the compound, how does the IC50 read?
The IC50 was 18 µM.
